KCNQ1 inh: blocks the human KCNQ1 potassium channel; P51787; CHO-K1 KCNQ1, FluxOR thallium flux fluorescence; active compounds read high; B-score at 10 µM; 1.3% of 310,000 active; AID 2642;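 active means compounds whose thallium flux B-score, printed positive for inhibition, exceeds three library SD while starting fluorescence stays within three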;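 further: channel opened by potassium depolarization with thallium stimulus after 20 min compound exposure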
Target sequence (P51787 whole entry, looked up): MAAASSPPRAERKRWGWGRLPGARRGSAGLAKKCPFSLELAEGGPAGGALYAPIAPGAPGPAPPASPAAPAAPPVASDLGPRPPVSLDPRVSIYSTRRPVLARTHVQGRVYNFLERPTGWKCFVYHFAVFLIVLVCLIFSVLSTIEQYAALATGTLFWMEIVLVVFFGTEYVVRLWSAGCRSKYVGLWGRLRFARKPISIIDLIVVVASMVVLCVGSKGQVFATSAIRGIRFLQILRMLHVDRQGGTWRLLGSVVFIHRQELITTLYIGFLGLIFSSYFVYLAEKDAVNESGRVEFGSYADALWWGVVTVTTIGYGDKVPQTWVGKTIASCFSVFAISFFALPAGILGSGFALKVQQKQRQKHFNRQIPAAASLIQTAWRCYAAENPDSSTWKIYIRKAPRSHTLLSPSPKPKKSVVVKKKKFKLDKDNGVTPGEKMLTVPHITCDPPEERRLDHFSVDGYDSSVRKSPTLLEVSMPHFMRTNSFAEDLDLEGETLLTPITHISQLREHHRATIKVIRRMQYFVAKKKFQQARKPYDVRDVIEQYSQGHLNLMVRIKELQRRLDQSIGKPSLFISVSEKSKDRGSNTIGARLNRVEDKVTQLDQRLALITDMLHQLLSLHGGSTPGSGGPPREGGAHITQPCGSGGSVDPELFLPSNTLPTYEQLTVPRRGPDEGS
KCNQ1 act: potentiators or activators of human KCNQ1 potassium channel; P51787; CHO-K1 KCNQ1, thallium flux FluxOR fluorescence; active compounds read high; B-score at 10 µM; 0.35% of 310,000 active; AID 2648;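 active means fluorescence ratio B-score, a plate-corrected score, at least three library SD, with initial intensity B-score within 5 SD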
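Assay system: CHO-K1 cells stably expressing KCNQ1; Medium: assay buffer with matched DMSO; Also added: K+/Tl+ depolarizing stimulus; Dosing: single dose; Timing: dye 90 min, compound 20 min, room temperature; Measured by: kinetic FluxOR thallium fluorescence, 10-s 1-Hz baseline, 110-s post-stimulus read; Read-out: peak-minus-minimum fluorescence over initial fluorescence, negative-control normalized, B-scored.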
KCNK9 block: human KCNK9 channel inhibition | Q9NPC2 | HEK293 KCNK9, FluxOR thallium flux fluorescence; active compounds read low | B-score at 10 µM | 1.2% of 310,000 active | AID 488922;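 active means ratio B-score over 3 SD below the library mean, with starting fluorescence within 5 SD of its mean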;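 further: negative B-score means less thallium flux so channel inhibition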
Kir21 inh: blocks the mouse Kir2.1 inward-rectifier potassium channel; P35561; HEK293-Kir2.1, FluxOR thallium flux fluorescence; active compounds read low; B-score at 10 µM; 0.85% of 310,000 active; AID 1672;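 active means fluorescence ratio B-score at or below minus 3 SD of library scores, with starting-brightness B-score within 2 SD, cut at about -4.2 in these data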;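 further: channel flux triggered by added potassium and thallium sulfate stimulus; B-score of peak minus minimum fluorescence over baseline after thallium stimulus; more negative B-score means stronger Kir2.1 block with less thallium influx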
hERG rescue: hERG (human) protection from proarrhythmic block | Q12809 | CHO-hERG, FluxOR thallium flux, dofetilide IC70 present | activation (rescue from dofetilide block), less the hit threshold, % at 10 µM | 0.51% of 310,000 active | AID 1511;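 active means activation above the mean of controls blocked by dofetilide plus 5 SD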;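 further: thallium influx through hERG after potassium depolarization seen as dye fluorescence rise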
KCNK3 block: human KCNK3 channel inhibition, primary screen; B-score at 10 µM; O14649; CHO-KCNK3 thallium flux, FluxOR fluorescence; active compounds read low; 0.84% of 340,000 active;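 active means B-score under library mean minus 4 SD, starting fluorescence ratio at most library mean plus 5 SD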;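 further: more negative B-score means stronger inhibition of thallium flux through KCNK3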
Of the large screens only hits and unclear results are named; the others gave an inactive call. Shown are actives, neighbours in structure and some others; about 3.7% of the full set was active somewhere.

CC(C)(C)c1nc(SCC(=O)N2CCCC2)c2ccccc2n1	none
COc1ccccc1NC(=O)CCSc1ccc(C)cc1	none
CCCC(=O)NC(Nc1ccccc1F)C(Cl)(Cl)Cl (configuration not stated)	Kir21 inh -8.12 (no result: KCNK3 block)
O=C(N/N=C/c1ccc(Sc2ccccn2)o1)c1cc2ccccc2cc1O	KCNQ1 act 18
Cc1csc(=O)n1CC(=O)OCC(=O)NNC(=O)c1ccc(Cl)cc1	none (no result: KCNQ1 inh, KCNQ1 act, KCNK9 block, Kir21 inh, hERG rescue)
CC(C)(C)C(=O)/C=c1\[nH]c(=O)/c(=C\c2ccc(F)cc2)s1	KCNK9 block -8
O=C(NCC(=O)N1CCN(S(=O)(=O)c2ccccc2C(F)(F)F)CC1)c1sc2ccccc2c1Cl	none
CN(Cc1c(F)cccc1Cl)C(=O)c1cc2ccccc2o1	none
COc1ccc(Cl)cc1NC(=S)NCCC(c1ccccc1)c1ccccc1	KCNK9 block -8.07
CCCCCC(=O)Nc1cccc(-c2nc3ncccc3o2)c1	KCNK9 block -7.4
O=c1[nH]c(C2CCN(S(=O)(=O)/C=C/c3ccccc3)CC2)nc2c1nnn2Cc1ccccc1	none
CSc1nsc(/C=C/Nc2ccc(C)c(C)c2)c1C#N	none
CC(C)CCN1C(=O)c2ccc(C(=O)Nc3ccccn3)cc2C1=O	none
O=C(O)COc1ccccc1C(Nc1cccnc1)c1cc(Cl)c2cccnc2c1O (configuration not stated)	none
CCCc1cc(=O)[nH]c(SCC(=O)NC(=O)c2ccccc2)n1	none
COc1cc(CNCc2ccc(SC)cc2)cc(OC)c1	Kir21 inh -5.2
Cc1ccc(S(=O)(=O)NN2C(=O)/C(=C/c3ccc(C(=O)O)cc3)SC2=S)cc1	none
Cn1c(=O)c2c(-c3ccc(OC(F)F)cc3)cc(-c3ccccc3)nc2n(C)c1=O	none (no result: KCNK3 block)
COc1ccccc1NS(=O)(=O)c1ccc(C(=O)N2CCCCCC2)cc1	none (no result: KCNQ1 inh, KCNQ1 act, KCNK9 block, Kir21 inh, hERG rescue)
CCCCn1c(-c2ccccc2C)nc2cc3[nH]c(=O)c(C(C)C)nc3cc21	KCNK9 block -8.09
CC1(C(=O)CSc2ncn[nH]2)CCC(=O)O1 (configuration not stated)	hERG rescue 5.0 (no result: KCNK3 block)
Cn1c(=S)[nH]c2sc3c(c2c1=O)CCC(C(C)(C)C)C3 (configuration not stated)	KCNQ1 act 80, hERG rescue 57
COc1cccc(NC(=O)N2CCN(c3nc(-c4cccc(OC)c4)cs3)CC2)c1	none
OCCN(CCO)c1ccc(C(c2ccccc2Cl)c2ccc(N(CCO)CCO)cc2Cl)c(Cl)c1	KCNQ1 act 11
Cc1cc(Cl)c2oc(C(=O)N3CCN(c4ccncc4)CC3)c(C)c2c1	Kir21 inh -5.08
CC(=O)Nc1ccc(OC(=O)N2CCCC2)cc1	none
CC(C)Cn1c(N)c(C(=O)COC(=O)c2cnc(Cl)c(Cl)c2)c(=O)n(C)c1=O	KCNQ1 inh 6
CCOc1ccc(Oc2cc(NC(=O)c3ccco3)cc([N+](=O)[O-])c2)cc1	none (no result: KCNQ1 inh, KCNQ1 act, KCNK9 block, Kir21 inh, hERG rescue)
COc1cccc2c1c(NC(=O)Nc1ccc(F)cc1F)nn2C	none
CCCn1c(C)cc(C(=O)COC(=O)c2cc(S(=O)(=O)NCC(C)C)c(Cl)cc2Cl)c1C	KCNK9 block -7
CC(C)Oc1ccc(CNC(=O)Cn2ccc3cc(S(=O)(=O)N4CCCC4)ccc32)cc1	none
CC1(C)[C@@H](O)CC[C@]2(C)C3C(O)C=C4[C@H]5C[C@@](C)(C(=O)O)CC[C@]5(C)CC[C@]4(C)[C@]3(C)CC[C@@H]12 (some centres not stated)	KCNQ1 act 13 (no result: KCNK3 block)
CCOc1c(OC(C)=O)ccc(/C=C2\N=C(SCC)SC2=O)c1[N+](=O)[O-]	KCNQ1 inh 9
COc1ccc(OCc2nc3ccccc3n2C(C)C)cc1	none
CCNC(=O)CON=C1c2ccccc2-c2ccccc21	none
Cc1cc(C(=O)NN=C2CCCCCC2)c(C)o1	none
Oc1ccc(C=NN=C2c3ccccc3-c3ccccc32)c(O)c1	KCNK3 block -8.8 (no result: KCNQ1 inh, KCNQ1 act, KCNK9 block, Kir21 inh, hERG rescue)
O=P(CCCCCCCCCP(=O)(c1ccccc1)c1ccccc1)(c1ccccc1)c1ccccc1	KCNK9 block -7.2
C(=N\N1CCN(Cc2ccccc2)CC1)/c1cccs1	none
Clc1cccc(-c2ccc(-c3nc4ccccn4c3NCc3ccccc3)cc2)c1	KCNK3 block -9.6 (no result: KCNQ1 inh, KCNQ1 act, KCNK9 block, Kir21 inh, hERG rescue)
COCCOC(=O)c1c(C)oc2ccc(NS(=O)(=O)c3ccccc3)cc12	none
Cc1ccc(C(=O)c2cc(C)sc2NC(=O)CN2CCN(C(=O)c3ccco3)CC2)cc1	KCNQ1 inh 9
CCCn1c2ccccc2c2cnn(CC(=O)NCCCN3CCN(c4ccccc4)CC3)c(=O)c21	Kir21 inh -4.6
Cc1c(N=Cc2cc(Br)cc(Br)c2O)cccc1C(=O)O	KCNQ1 act 10
O=C(NC1CCS(=O)(=O)C1)c1cccs1 (configuration not stated)	none
CCOC(=O)c1nc(Nc2ccccc2)c2ccccc2n1	none
O=C(Nc1cc([N+](=O)[O-])ccc1O)NC1CCS(=O)(=O)C1 (configuration not stated)	none (no result: KCNQ1 inh, KCNQ1 act, KCNK9 block, Kir21 inh, hERG rescue)
N#C/C(=C\c1ccc2c(c1)OCCO2)C(=O)Nc1ccc(C(=O)O)cc1	none
COc1ccc(NC(=O)COc2cccc(-n3cnnn3)c2)cc1	none
O=C(NCc1ccco1)c1cccc(S(=O)(=O)N2CCc3ccccc32)c1	none
COC(=O)Oc1ccc(/C=C/C(=O)OC(C)C)cc1OC(=O)OC	hERG rescue 6.6
CCCn1ccnc1SC(C)C(=O)Nc1c(C)n(C)n(-c2ccccc2)c1=O (configuration not stated)	none (no result: KCNQ1 inh, KCNQ1 act, KCNK9 block, Kir21 inh, hERG rescue)
NS(=O)(=O)c1ccc(CCNS(=O)(=O)c2cccc(C(=O)O)c2)cc1	none
Cn1c(=O)c2c(nc(N3CCc4ccccc4C3)n2Cc2ccc(Br)cc2)n(C)c1=O	KCNK9 block -7
O=c1[nH]cc(N=Cc2cc(Cl)cc(Cl)c2O)c(=O)[nH]1	KCNQ1 act 18
O=C(Nc1ccc(Cl)c(Cl)c1)Nc1ccc(Br)cc1F	KCNQ1 inh 7
Cc1ccc(NC(=O)C(OC(=O)c2ccccc2Cl)c2ccccc2)cc1Cl (configuration not stated)	none
O=C1/C(=C/c2cccs2)CCC/C1=C\c1cccs1	none
O=C(COC(=O)c1ccccc1)c1ccc(Br)cc1	KCNK9 block -6.8
CCOC(=O)c1sc(NC(=O)C(CC)Sc2nnc3c4ccccc4n(C(C)C)c3n2)nc1C (configuration not stated)	KCNK3 block -11 (no result: KCNQ1 inh, KCNQ1 act, KCNK9 block, Kir21 inh, hERG rescue)
CCC1CCCCN1Cc1ccc(OC)c(C)c1C (configuration not stated)	hERG rescue 5.3
CCCCn1c(-c2csc(C(C)C)c2)n[nH]c1=S	hERG rescue 5.0
